Starred links: 1 amine or outer side, 2 acyl side, 3 side chain; linkers in the order of their positions; H or OH if unused. Non-standard residues stand in square brackets, D forms with d. Residues, ends and D or L forms follow the SMILES beside them. Haic = O=C1[C@@H](N[*:1])CCc2cccc3c2N1[C@H](C(=O)[*:2])C3; dTrp(2-Me) = Cc1[nH]c2ccccc2c1C[C@@H](N)C(=O)O; azaPhe = O=C(N(Cc1ccccc1)N[*:1])[*:2]; azaLeu = CC(C)CN(N[*:1])C(=O)[*:2]; azaGly = NNC(=O)O
Assays:
[1] = biological target: Platelet glycoprotein 4 (Rattus norvegicus, UniProt Q07969); assay: Displacement of photoactivatable [125I]-Tyr-Bpa-Ala-Hexarelin from CD36 in Sprague-Dawley rat cardiac membranes incubated for 60 mins by densitometry; format: cell membranes, Membrane
Chain of Platelet glycoprotein 4 (Q07969 whole entry): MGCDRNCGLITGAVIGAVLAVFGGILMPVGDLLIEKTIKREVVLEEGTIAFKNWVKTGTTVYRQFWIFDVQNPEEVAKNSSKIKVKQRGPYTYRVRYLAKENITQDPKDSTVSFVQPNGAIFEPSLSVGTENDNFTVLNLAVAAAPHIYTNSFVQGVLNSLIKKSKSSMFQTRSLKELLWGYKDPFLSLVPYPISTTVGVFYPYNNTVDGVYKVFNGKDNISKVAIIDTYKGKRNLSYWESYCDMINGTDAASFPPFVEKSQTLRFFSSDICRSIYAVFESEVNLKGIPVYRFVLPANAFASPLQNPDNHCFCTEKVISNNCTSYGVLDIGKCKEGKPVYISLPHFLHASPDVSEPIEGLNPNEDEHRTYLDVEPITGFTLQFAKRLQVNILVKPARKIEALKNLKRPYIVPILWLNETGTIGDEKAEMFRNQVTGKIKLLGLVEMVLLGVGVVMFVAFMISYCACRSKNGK

[2] = Antiangiogenic effect in […] mouse microvascular choroid explants assessed as choroid sprouting at 10^-7 M after 4 days (reference value: 53%); format: functional
[3] = biological target: Growth hormone secretagogue receptor type 1 (Homo sapiens, UniProt Q92847); assay: Displacement of [125I]ghrelin expressed in LLC-PK1 cells incubated for 1 hr by gamma counting method; format: cell-based
Chain of Growth hormone secretagogue receptor type 1 (Q92847 whole entry): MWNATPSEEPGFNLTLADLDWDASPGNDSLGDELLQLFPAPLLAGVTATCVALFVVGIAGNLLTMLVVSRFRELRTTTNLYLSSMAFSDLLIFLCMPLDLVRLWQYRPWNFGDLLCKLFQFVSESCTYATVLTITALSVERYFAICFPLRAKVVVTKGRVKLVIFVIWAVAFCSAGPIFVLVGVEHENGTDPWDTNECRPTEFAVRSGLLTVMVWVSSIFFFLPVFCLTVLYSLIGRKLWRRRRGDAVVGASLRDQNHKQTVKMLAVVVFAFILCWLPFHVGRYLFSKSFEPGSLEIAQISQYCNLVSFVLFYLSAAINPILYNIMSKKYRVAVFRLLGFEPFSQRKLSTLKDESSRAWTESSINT
Summary of the method: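 Membranes from LLC-PK1 cells transiently transfected with GHS-R1a (CaPO₄; harvested 24 h later; freeze/thaw lysis, 10000g), 10 μg protein/tube. Incubated with ¹²⁵I-ghrelin (40,000 cpm) and competitor 10⁻¹² to 10⁻⁵ M, 1 h at RT, in Tris/MgCl₂/EDTA/bacitracin buffer pH 7.3. Nonspecific binding set with 10⁻⁵ M competitor. Bound separated by filtration on PEI-soaked GF/C filters, gamma counted.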

Structure (SMILES) | IC50 [1] | IC50 [3] | Activity [2]
CC(C)CN(NC(=O)[C@@H](Cc1c[nH]c2ccccc12)NC(=O)[C@@H](N)Cc1cnc[nH]1)C(=O)N[C@@H](Cc1c[nH]c2ccccc12)C(=O)N[C@H](Cc1ccccc1)C(=O)N[C@@H](C)C(N)=O (H-H[dW][azaLeu]W[dF]A-NH2) | 7.59 µM | – | 25%
CC(C)CN(NC(=O)[C@H](N)Cc1c[nH]c2ccccc12)C(=O)N[C@@H](Cc1c[nH]c2ccccc12)C(N)=O | > 10 µM | > 10 µM | 47%
C[C@H](N)C(=O)N[C@H](Cc1c[nH]c2ccccc12)C(=O)N[C@@H](C)C(=O)NN(Cc1ccccc1)C(=O)N[C@H](Cc1ccccc1)C(=O)N[C@@H](CCCCN)C(N)=O (H-A[dW]A[azaPhe][dF]K-NH2) | 7.58 µM | > 10 µM | 105%

Continued by falling IC50 [1], values first:

IC50 [1] | IC50 [3] | Structure (SMILES) | Activity [2]
42.7 µM | > 10 µM | C[C@H](N)C(=O)NN(Cc1ccccc1)C(=O)N[C@@H](C)C(=O)N[C@@H](Cc1c[nH]c2ccccc12)C(=O)N[C@H](Cc1ccccc1)C(=O)N[C@@H](CCCCN)C(N)=O (H-A[azaPhe]AW[dF]K-NH2) | 28%
6.06 µM | – | C[C@H](N)C(=O)N[C@H](Cc1c[nH]c2ccccc12)C(=O)NNC(=O)N[C@@H](Cc1c[nH]c2ccccc12)C(=O)N[C@H](Cc1ccccc1)C(=O)N[C@@H](CCCCN)C(N)=O (H-A[dW][azaGly]W[dF]K-NH2) | 72%
1.11 µM | 0.75 µM | Cc1[nH]c2ccccc2c1C[C@@H](NC(=O)[C@@H]1Cc2cccc3c2N1C(=O)[C@@H](N)CC3)C(=O)N[C@H](CCCCN)C(=O)N[C@@H](Cc1c[nH]c2ccccc12)C(=O)N[C@H](Cc1ccccc1)C(=O)N[C@@H](CCCCN)C(N)=O (Haic-[dTrp(2-Me)][dK]W[dF]K-NH2) | 3%

— ChEMBL document CHEMBL2163252, “Azapeptide analogues of the growth hormone releasing peptide 6 as cluster of differentiation 36 receptor ligands with reduced affinity for the growth hormone secretagogue receptor 1a” (J Med Chem, 2012)
